Experimental data reported in ChEMBL document CHEMBL4354873, “Rationally Designed Small-Molecule Inhibitors Targeting an Unconventional Pocket on the TLR8 Protein-Protein Interface” (J Med Chem, 2020).
Calls of active or inactive are those of the source. The rule behind the calls is not given here.

Tests used:
Assay type in all cases: cell-based
[1] = molecular target: Toll-like receptor 3 (Homo sapiens) (UniProt O15455); test: Inhibition of human TLR3 expressed in HEK-Blue cells assessed as inhibition of poly(I/C)-induced NF-kappaB activation at 20 uM measured after 24 hrs by quanti-blue based SEAP reporter gene assay
How it was run: (§1)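 HEK-Blue SEAP format: 4 × 10⁴ cells/well in DMEM with ligand plus compound, 24 h at 37 °C. Supernatant mixed with QUANTI-Blue up to 1 h, then A620 read. Ligands: Pam3CSK4 100 ng/mL (TLR1/2), Pam2CSK4 100 ng/mL (TLR2/6), poly(I:C) 5 µg/mL (TLR3), LPS 20 ng/mL (TLR4), flagellin 50 ng/mL (TLR5), R848 1 µg/mL (TLR7), R848 2 µg/mL (TLR8), ODN2006 0.5 µM (TLR9). Mean ± s.d.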

[2] = molecular target: T1, Toll-like receptor 8 (Homo sapiens) (UniProt Q9NR97); test: Inhibition of TLR8 in human monocytes assessed as reduction in R848-induced p65 nuclear translocation up to 5 uM measured after 2 hrs by Western blot analysis
T1 sequence (whole entry): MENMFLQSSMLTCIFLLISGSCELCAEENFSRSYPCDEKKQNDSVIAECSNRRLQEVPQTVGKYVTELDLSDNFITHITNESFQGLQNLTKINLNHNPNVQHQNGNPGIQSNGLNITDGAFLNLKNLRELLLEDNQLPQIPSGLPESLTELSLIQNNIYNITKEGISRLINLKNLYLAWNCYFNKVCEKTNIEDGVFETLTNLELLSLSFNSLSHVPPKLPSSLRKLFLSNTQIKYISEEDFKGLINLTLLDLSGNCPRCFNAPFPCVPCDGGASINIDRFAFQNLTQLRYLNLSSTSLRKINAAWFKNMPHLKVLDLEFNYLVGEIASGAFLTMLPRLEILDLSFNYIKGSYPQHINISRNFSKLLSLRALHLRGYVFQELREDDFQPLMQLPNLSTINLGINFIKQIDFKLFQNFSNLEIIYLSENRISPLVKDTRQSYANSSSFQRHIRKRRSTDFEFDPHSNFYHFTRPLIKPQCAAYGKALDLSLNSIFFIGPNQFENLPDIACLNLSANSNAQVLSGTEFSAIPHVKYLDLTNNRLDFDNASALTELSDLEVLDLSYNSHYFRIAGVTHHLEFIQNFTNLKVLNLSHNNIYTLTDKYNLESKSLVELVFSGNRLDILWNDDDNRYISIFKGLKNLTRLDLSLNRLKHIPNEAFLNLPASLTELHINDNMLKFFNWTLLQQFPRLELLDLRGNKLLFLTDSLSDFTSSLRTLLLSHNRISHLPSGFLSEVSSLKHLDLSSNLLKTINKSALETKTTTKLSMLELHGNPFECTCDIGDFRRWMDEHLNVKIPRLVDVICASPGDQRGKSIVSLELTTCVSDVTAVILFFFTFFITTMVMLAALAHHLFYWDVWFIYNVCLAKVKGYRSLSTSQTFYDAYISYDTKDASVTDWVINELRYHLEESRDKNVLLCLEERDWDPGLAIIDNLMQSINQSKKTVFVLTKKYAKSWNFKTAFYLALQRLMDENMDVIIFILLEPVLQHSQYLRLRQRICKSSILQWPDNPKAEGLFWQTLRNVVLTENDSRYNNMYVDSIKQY
How it was run: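 Monocyte cell lines, 2 × 10⁶/well, differentiated with PMA 100 ng/mL for 24 h. After washes, cells in unsupplemented RPMI received R848 1 µg/mL with varying compound concentrations for 2 h. Nuclear/cytoplasmic fractions extracted and resolved on 10% SDS-PAGE. Blots probed for p65, TRAF3 and p-IRAK4 (1:1000); lamin A/C (nuclear) and β-actin (cytoplasmic) as loading controls.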

[3] = molecular target: Toll-like receptor 4 (Homo sapiens) (UniProt O00206); test: Inhibition of human TLR4 expressed in HEK-Blue cells assessed as inhibition of LPS-induced NF-kappaB activation at 20 uM measured after 24 hrs by quanti-blue based SEAP reporter gene assay; how it was run: as §1
[4] = molecular target: T1, Toll-like receptor 8 (Homo sapiens); test: Inhibition of human TLR8 expressed in HEK-Blue cells assessed as inhibition of R848-induced TNFalpha mRNA level at 1 uM measured after 8 hrs by Trizol reagent based qRT-PCR analysis
How it was run: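 RT-qPCR: HEK-Blue TLR8 cells seeded at 1 × 10⁶/well and grown 24 h, then switched to serum-free medium. Treated with R848 4 µg/mL ± compound 1 µM for 8 h. Total RNA extracted with TRIzol, reverse transcribed, TNF-α and IL-8 mRNA quantified. Three independent biological replicates, mean ± s.d.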

[5] = molecular target: T1, Toll-like receptor 8 (Homo sapiens); test: Inhibition of TLR8 in human monocytes assessed as reduction in R848-induced IL1beta production measured after 24 hrs by ELISA
How it was run: (§2)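 Human monocyte cell lines in RPMI 1640 with 10% FBS and 0.05 mM 2-mercaptoethanol, 1 × 10⁶/well, 24 h. After PBS washes, fresh RPMI added with R848 1 µg/mL and varying compound concentrations for 24 h. Supernatant TNF-α, IL-6 and IL-1β measured by ELISA.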

[6] = molecular target: T1, Toll-like receptor 8 (Homo sapiens); test: Inhibition of TLR8 in human monocytes assessed as reduction in R848-induced TNFalpha production measured after 24 hrs by ELISA; how it was run: as §2

Sequence of Toll-like receptor 3 (Homo sapiens) (O15455 whole entry): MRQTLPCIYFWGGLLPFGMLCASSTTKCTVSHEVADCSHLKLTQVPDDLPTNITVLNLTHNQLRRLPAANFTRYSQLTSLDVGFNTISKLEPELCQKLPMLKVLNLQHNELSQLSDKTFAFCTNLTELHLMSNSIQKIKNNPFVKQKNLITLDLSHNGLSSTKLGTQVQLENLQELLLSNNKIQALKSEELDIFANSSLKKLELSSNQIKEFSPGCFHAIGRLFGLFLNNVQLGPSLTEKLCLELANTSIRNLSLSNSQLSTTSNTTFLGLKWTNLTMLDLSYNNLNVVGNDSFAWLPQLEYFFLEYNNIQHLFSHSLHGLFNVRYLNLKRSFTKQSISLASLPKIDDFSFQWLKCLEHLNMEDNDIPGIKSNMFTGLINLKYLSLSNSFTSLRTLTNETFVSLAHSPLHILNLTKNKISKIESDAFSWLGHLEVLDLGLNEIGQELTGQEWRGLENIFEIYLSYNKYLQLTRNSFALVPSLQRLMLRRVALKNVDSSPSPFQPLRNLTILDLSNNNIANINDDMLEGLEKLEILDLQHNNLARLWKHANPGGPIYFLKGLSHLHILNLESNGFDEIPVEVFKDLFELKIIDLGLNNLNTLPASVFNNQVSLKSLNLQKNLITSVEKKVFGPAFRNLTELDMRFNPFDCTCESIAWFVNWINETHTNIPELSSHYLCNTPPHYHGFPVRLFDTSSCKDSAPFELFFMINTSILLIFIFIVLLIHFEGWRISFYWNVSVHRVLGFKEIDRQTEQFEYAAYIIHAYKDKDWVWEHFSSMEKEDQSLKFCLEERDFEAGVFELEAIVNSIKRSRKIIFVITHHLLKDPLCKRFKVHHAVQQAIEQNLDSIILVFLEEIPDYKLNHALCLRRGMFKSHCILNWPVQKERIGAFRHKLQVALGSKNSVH
Sequence of Toll-like receptor 4 (Homo sapiens) (O00206 whole entry): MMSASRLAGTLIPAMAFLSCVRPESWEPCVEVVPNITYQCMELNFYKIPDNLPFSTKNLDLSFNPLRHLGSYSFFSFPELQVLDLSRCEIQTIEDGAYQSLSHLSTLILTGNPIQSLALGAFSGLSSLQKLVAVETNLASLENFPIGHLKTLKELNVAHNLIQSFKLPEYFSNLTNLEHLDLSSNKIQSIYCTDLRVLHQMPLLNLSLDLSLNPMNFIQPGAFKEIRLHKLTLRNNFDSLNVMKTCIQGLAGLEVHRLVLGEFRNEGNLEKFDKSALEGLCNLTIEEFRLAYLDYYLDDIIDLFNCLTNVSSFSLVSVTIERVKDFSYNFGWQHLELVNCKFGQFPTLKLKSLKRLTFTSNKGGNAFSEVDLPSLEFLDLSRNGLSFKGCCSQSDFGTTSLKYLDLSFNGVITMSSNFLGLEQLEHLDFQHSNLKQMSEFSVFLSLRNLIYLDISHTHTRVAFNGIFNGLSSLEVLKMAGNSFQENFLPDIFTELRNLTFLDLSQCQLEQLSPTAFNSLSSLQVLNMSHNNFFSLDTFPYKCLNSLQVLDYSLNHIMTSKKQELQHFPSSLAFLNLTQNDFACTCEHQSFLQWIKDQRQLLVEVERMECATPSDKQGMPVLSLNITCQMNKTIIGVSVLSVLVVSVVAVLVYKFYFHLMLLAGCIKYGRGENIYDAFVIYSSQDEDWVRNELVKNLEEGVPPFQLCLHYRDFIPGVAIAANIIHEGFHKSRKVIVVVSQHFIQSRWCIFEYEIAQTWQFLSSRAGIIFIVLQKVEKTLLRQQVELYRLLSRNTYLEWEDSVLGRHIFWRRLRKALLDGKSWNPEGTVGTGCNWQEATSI

inhibition [1]: inactive
inhibition [2]: Active
inhibition [3]: inactive
inhibition [4]: Active
inhibition [5]: Dose-dependent effect
inhibition [6]: Dose-dependent effect
SMILES: CSc1nnc(CCCO)n1-c1cc(C)c(C)c(C)c1
